Tests used:
D(2) dopamine receptor = D(2) dopamine receptor (Rattus norvegicus, UniProt P61169); test: Binding affinity towards dopamine receptor D2 in rat striatal membranes; type: cell membranes, Striatum, Membrane
[1] = biological target: T1, Adrenergic receptor alpha-1 (Rattus norvegicus, UniProt P15823+P23944+P43140); test: Binding affinity towards alpha-1 adrenergic receptor in rat cortical membranes; type: cell membranes
T1 sequence (P15823 whole entry): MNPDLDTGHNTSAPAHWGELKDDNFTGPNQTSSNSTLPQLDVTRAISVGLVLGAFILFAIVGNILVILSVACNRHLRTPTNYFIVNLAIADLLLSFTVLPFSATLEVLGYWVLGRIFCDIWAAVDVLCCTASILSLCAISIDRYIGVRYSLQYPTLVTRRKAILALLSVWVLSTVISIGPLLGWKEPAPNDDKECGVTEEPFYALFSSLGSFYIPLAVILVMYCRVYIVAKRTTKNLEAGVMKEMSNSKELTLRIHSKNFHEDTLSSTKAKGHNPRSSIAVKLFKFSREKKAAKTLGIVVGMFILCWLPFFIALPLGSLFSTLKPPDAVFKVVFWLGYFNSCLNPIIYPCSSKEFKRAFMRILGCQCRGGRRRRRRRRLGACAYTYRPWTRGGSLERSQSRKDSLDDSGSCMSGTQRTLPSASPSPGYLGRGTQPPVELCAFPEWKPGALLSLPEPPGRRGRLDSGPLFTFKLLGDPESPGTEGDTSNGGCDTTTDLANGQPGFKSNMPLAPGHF
T1 sequence (P23944 whole entry): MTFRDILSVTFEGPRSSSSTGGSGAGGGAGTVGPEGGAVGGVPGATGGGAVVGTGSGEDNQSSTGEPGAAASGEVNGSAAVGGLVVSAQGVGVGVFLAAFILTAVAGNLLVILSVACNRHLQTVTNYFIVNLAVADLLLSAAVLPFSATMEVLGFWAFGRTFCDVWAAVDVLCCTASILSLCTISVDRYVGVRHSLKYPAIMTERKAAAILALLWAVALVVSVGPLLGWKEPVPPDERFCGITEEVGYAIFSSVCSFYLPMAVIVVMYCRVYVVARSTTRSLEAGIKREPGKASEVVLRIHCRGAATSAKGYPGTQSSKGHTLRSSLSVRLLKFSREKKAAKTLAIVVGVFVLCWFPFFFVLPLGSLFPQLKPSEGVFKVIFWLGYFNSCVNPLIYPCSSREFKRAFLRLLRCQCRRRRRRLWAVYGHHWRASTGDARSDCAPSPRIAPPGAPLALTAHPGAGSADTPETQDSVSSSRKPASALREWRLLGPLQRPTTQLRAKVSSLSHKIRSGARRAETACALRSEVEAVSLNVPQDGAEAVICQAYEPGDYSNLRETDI
T1 sequence (P43140 whole entry): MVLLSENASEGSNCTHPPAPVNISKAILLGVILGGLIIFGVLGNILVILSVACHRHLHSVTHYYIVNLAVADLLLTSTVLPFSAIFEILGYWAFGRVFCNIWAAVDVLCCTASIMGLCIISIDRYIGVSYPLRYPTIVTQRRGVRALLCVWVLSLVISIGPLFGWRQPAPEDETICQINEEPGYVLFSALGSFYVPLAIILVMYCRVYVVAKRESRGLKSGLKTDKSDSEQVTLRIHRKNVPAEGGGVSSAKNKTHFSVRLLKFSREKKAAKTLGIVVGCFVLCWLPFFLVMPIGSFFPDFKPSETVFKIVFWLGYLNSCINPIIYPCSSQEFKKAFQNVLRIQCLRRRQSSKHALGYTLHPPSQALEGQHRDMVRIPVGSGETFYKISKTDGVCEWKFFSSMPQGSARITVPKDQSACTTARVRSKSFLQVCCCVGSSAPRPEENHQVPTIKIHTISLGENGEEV

[2] = biological target: T2, 5-hydroxytryptamine receptor 1A (Rattus norvegicus, UniProt P19327); test: Binding was determined on 5-hydroxytryptamine 1A receptor in rat hippocampal membranes; type: cell membranes, Hippocampus
T2 sequence (P19327 whole entry): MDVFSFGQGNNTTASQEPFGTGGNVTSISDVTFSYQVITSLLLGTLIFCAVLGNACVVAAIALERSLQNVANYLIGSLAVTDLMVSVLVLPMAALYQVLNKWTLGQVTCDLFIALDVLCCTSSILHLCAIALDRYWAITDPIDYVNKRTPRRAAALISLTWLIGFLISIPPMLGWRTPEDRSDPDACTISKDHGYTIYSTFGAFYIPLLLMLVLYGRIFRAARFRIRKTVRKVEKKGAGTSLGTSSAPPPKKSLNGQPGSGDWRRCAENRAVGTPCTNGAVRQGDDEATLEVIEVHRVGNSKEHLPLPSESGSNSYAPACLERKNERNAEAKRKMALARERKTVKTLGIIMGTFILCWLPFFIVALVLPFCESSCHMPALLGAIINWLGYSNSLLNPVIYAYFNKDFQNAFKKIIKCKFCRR
Outline: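 Hippocampus from male Wistar Hannover rats, homogenized in 50 mM Tris pH 7.6, washed, and preincubated 10 min at 37 °C. Ki given as mean ± SEM.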

[3] = biological target: T3, 5-hydroxytryptamine receptor 1A (Homo sapiens) (UniProt P08908); test: Maximal stimulation was expressed as percentage of the maximal 5-HT response in the [35S]GTP-gamma-S, binding assay on 5-hydroxytryptamine 1A receptor; type: functional
T3 sequence (whole entry): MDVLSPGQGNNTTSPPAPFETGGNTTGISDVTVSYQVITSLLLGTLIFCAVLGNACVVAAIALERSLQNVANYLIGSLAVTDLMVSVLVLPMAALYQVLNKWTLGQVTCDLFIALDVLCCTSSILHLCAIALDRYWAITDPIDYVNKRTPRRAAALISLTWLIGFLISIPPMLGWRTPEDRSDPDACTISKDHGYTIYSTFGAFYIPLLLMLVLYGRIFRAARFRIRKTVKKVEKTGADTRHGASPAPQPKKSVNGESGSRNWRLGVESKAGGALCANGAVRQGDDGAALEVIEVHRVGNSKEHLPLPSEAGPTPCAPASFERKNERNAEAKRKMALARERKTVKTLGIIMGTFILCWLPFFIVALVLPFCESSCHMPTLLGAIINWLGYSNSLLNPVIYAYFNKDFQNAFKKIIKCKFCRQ
Outline: (§1)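 Membranes of HeLa cells expressing human 5-HT1A, in 20 mM HEPES, 3 mM MgCl2, 120 mM NaCl pH 7.4. Preincubated 20 min at 30 °C with 30 µM GDP and drug (0.1 nM–100 µM) or 5-HT as reference curve. [35S]GTPγS (200–250 pM) then added for 30 min at 30 °C. Nonspecific binding with 10 µM GTPγS. Curves fitted by ALLFIT to give Emax and pD2 (−log EC50).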

[4] = Selectivity expressed as a ratio of affinity against Alpha 1A-Adrenoceptor to that of 5-HT1A receptor
[5] = biological target: T3, 5-hydroxytryptamine receptor 1A (Homo sapiens); test: Potency (pD2) for the stimulation of [35S]GTP-gamma-S, binding on 5-hydroxytryptamine 1A receptor; type: functional; outline: as §1
[6] = Selectivity expressed as a ratio of affinity against Alpha 1d-Adrenoceptor to that of 5-HT1A receptor
[7] = biological target: T4, 5-hydroxytryptamine receptor 1A (Rattus norvegicus) (UniProt P19327); test: Agonistic activity (induction of forepaw treading in rats)on postsynaptic 5-hydroxytryptamine 1A receptor while iv administration; type: functional, organism-based
T4 sequence (whole entry): T2 sequence (P19327 whole entry)
Outline: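 Male Sprague Dawley rats (175–200 g), iv injection; vehicle DMF 20% v/v plus Tween 80 10% v/v in water, or water for the reference agonist. Rats placed singly 10–15 min beforehand, 4–8 per dose. A blind observer scored fore-paw treading in 30 s sessions every 3 min from 3 to 15 min.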

[8] = Selectivity expressed as a ratio of affinity against Alpha 1b-Adrenoceptor to that of 5-HT1A receptor

Chain of D(2) dopamine receptor (P61169 whole entry): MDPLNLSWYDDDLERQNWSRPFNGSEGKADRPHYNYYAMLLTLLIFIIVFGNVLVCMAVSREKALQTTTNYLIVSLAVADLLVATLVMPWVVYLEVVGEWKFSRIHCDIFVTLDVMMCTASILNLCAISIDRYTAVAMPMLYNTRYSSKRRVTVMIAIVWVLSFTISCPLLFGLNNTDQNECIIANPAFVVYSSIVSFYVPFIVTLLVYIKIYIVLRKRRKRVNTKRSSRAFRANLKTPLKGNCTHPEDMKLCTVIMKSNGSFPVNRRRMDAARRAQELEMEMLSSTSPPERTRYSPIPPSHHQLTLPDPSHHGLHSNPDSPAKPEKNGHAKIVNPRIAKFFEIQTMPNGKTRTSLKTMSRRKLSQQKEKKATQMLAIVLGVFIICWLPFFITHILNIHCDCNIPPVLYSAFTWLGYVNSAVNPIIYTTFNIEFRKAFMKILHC

Row | SMILES | Ki (D(2) dopamine receptor) [nM] | Ki [1] [nM] | Ki [2] [nM] | further results
1 | COc1cccc2c1CCC/C2=C\CCNCCOc1ccccn1 | > 850 | > 850 | 0.71 | 
2 | COc1ccc2c(c1)CCC(CNCCOc1ccccn1)C2 (stereo unspecified) | > 850 | > 850 | 59 | 
3 | COc1cccc(C2CCC(N3CCN(c4ccccn4)CC3)CC2)c1 (cis isomer) | > 850 | 783 | 815 | 
4 | COc1cccc(C2CCC(N3CCN(c4cccc5ccccc45)CC3)CC2)c1 (trans isomer) | 70 | 470 | 0.22 | 
5 | COc1ccc(C2CCC(N3CCN(c4ccccn4)CC3)CC2)cc1 (stereo in doubt) | 787 | 786 | 94 | 
6 | COc1cccc(C2CCC(N3CCN(c4cccc5ccccc45)CC3)CC2)c1 (stereo in doubt) | 1310 | 5540 | 74 | 
7 | COc1cccc(C2CCC(N3CCN(c4ccccc4OC)CC3)CC2)c1 (stereo in doubt; cis) | 668 | 1050 | 79.6 | 
8 | COc1ccc2c(c1)CCC(CN1CCN(c3ccccn3)CC1)C2 (stereo unspecified) | > 850 | 585 | 676 | 
9 | CCCN(CCC)C1CCc2cccc(O)c2C1 (stereo unspecified) |  |  |  | Emax [3]: 100%
10 | COc1ccccc1C1CCC(N2CCN(c3ccccn3)CC2)CC1 (stereo in doubt; trans) | 243 | 303 | 0.2 | 
11 | COc1cccc(C2=CCC(N3CCN(c4cccc5ccccc45)CC3)CC2)c1 (stereo unspecified) | 327 | 986 | 15 | 
12 | COc1cccc(CCCCN2CCN(c3ccccn3)CC2)c1 | 750 | 467 | 23 | 
13 | COc1cccc(C2CCC(NCCOc3ccccn3)CC2)c1 (cis isomer) | 783 |  | 373 | 
14 | COc1ccc(C2CCC(N3CCN(c4ccccn4)CC3)CC2)cc1 (trans isomer) | 792 | 847 | 0.046 | 
15 | COc1ccccc1C1CCC(N2CCN(c3ccccn3)CC2)CC1 (stereo in doubt; cis) | 2120 | 712 | 480 | 
16 | COc1cccc(C2=CCC(N3CCN(c4ccccc4)CC3)CC2)c1 (stereo unspecified) | 2190 | 5160 |  | 
17 | COc1cccc(C2=CCC(N3CCN(c4ccccn4)CC3)CC2)c1 (stereo unspecified) | 1220 | 512 | 536 | 
18 | COc1cccc(C2CCC(N3CCN(c4ccccn4)CC3)CC2)c1 (trans isomer) |  |  |  | Selectivity [4]: 165; pD2 [5]: 9.28; Selectivity [6]: 590; ED50 [7]: 0.721 µg/kg; Emax [3]: 95.9%; Selectivity [8]: 265
19 | COc1cccc(C2CCC(NCCOc3ccccn3)CC2)c1 (stereo in doubt) |  |  |  | Selectivity [4]: 53; pD2 [5]: 7.46; Selectivity [6]: 37; Emax [3]: 82%; Selectivity [8]: 88
20 | COc1cccc(C2CCC(N3CCN(c4ccccc4OC)CC3)CC2)c1 (stereo in doubt; trans) |  |  |  | Selectivity [4]: 24; pD2 [5]: 9.91; Selectivity [6]: 21; Emax [3]: 26.5%; Selectivity [8]: 206
21 | COc1cccc2c1CCC/C2=C\CCN1CCN(c2ccccn2)CC1 | 125 | 60 | 0.31 | 
22 | COc1cccc(C2=CCC(N3CCN(c4ccccc4OC)CC3)CC2)c1 (stereo unspecified) | 2930 | 408 | 7.1 | 
23 | COc1cccc(CCCCNCCOc2ccccn2)c1 | > 850 | 733 | 39 | 
24 | COc1cccc(C2CCC(N3CCN(c4ccccc4)CC3)CC2)c1 (stereo in doubt; cis) | 2380 | 2250 | 183 | 
25 | COc1cccc(C2CCC(N3CCN(c4ccccc4)CC3)CC2)c1 (stereo in doubt; trans) | 910 | 730 | 0.026 | 
26 | COc1ccc2c(c1)CC(CCN1CCN(c3ccccn3)CC1)CC2 (stereo unspecified) | 1730 | 117 | 0.16 | 

Source: ChEMBL document CHEMBL1134307, “trans-4-[4-(Methoxyphenyl)cyclohexyl]-1-arylpiperazines: a new class of potent and selective 5-HT(1A) receptor ligands as conformationally constrained analogues of 4-[3-(5-methoxy-1,2,3,4-tetrahydronaphthalen-1-yl)propyl]-1-arylpiperazines” (J Med Chem, 2001)
